ChEMBL document CHEMBL4689842, “EUbOPEN Chemogenomics Library wave 1” (2021)

Test system: Fibroblast
Experiment: Multiplex assay against human fibroblast
Format: toxicity, cell-based
How it was run: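 Imaging took place on a CQ1 microscope at 37°C and 5% CO2 once compound had been added to live cells stained at seeding with Hoechst33342, BioTracker Green Microtubule Cytoskeleton Dye, MitoTracker Red and Annexin V Alexa Fluor 680. CellPathfinder machine-learning gating classed cells as Hoechst high-intensity objects or normal cells, classed normal cells as having healthy, pyknosed or fragmented nuclei, and classed pyknosed cells as mitotic or apoptotic. Tubulin, mitochondrial-mass and membrane-permeability phenotypes are per cents of the healthy-nucleus cells.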

[1] = 12 h, 1 µM, compound concentration 1 uM, replicate 1
[2] = 12 h, 1 µM, compound concentration 1 uM, replicate 2
[3] = 12 h, 10 µM, compound concentration 10 uM, replicate 1
[4] = 12 h, 10 µM, compound concentration 10 uM, replicate 2
[5] = 24 h, 1 µM, compound concentration 1 uM, replicate 1
[6] = 24 h, 1 µM, compound concentration 1 uM, replicate 2
[7] = 24 h, 10 µM, compound concentration 10 uM, replicate 1
[8] = 24 h, 10 µM, compound concentration 10 uM, replicate 2
[9] = 48 h, 1 µM, compound concentration 1 uM, replicate 1
[10] = 48 h, 1 µM, compound concentration 1 uM, replicate 2
[11] = 48 h, 10 µM, compound concentration 10 uM, replicate 1
[12] = 48 h, 10 µM, compound concentration 10 uM, replicate 2

## C=C1/C(=C\C=C2/CCC[C@]3(C)[C@@H]([C@H](C)/C=C/[C@H](C)C(C)C)CC[C@@H]23)C[C@@H](O)C[C@@H]1O [DOXERCALCIFEROL]
[1]
  Population Apoptotic (%): 63%
  Population Fragmented Nuclei (%): 23%
  Population Healthy Nuclei (%): 33%
  Population Hoechst High Intensity Objects (%): 10%
  Population Membrane Permeable-Phenotype (%): 10%
  Population Mitochondria Different-Phenotype (%): 0%
  Population Mitotic Cells (%): 36%
  Population Normal (%): 89%
  Population Pyknosed Nuclei (%): 42%
  Population Tubulin-Different-Phenotype (%): 14%
  Total Cell Count: 94
[2]
  Population Apoptotic (%): 40%
  Population Fragmented Nuclei (%): 1%
  Population Healthy Nuclei (%): 90%
  Population Hoechst High Intensity Objects (%): 1%
  Population Membrane Permeable-Phenotype (%): 5%
  Population Mitochondria Different-Phenotype (%): 14%
  Population Mitotic Cells (%): 60%
  Population Normal (%): 98%
  Population Pyknosed Nuclei (%): 8%
  Population Tubulin-Different-Phenotype (%): 9%
  Total Cell Count: 111
[3]
  Population Apoptotic (%): 30%
  Population Fragmented Nuclei (%): 72%
  Population Healthy Nuclei (%): 21%
  Population Hoechst High Intensity Objects (%): 11%
  Population Membrane Permeable-Phenotype (%): 4%
  Population Mitochondria Different-Phenotype (%): 15%
  Population Mitotic Cells (%): 69%
  Population Normal (%): 88%
  Population Pyknosed Nuclei (%): 5%
  Population Tubulin-Different-Phenotype (%): 28%
  Total Cell Count: 247
[4]
  Population Apoptotic (%): 0%
  Population Fragmented Nuclei (%): 27%
  Population Healthy Nuclei (%): 67%
  Population Hoechst High Intensity Objects (%): 6%
  Population Membrane Permeable-Phenotype (%): 2%
  Population Mitochondria Different-Phenotype (%): 21%
  Population Mitotic Cells (%): 100%
  Population Normal (%): 93%
  Population Tubulin-Different-Phenotype (%): 13%
  Total Cell Count: 61
[5]
  Population Apoptotic (%): 38%
  Population Fragmented Nuclei (%): 18%
  Population Healthy Nuclei (%): 48%
  Population Hoechst High Intensity Objects (%): 10%
  Population Membrane Permeable-Phenotype (%): 22%
  Population Mitochondria Different-Phenotype (%): 2%
  Population Mitotic Cells (%): 61%
  Population Normal (%): 89%
  Population Pyknosed Nuclei (%): 34%
  Population Tubulin-Different-Phenotype (%): 27%
  Total Cell Count: 112
[6]
  Population Apoptotic (%): 42%
  Population Fragmented Nuclei (%): 5%
  Population Healthy Nuclei (%): 86%
  Population Hoechst High Intensity Objects (%): 4%
  Population Membrane Permeable-Phenotype (%): 4%
  Population Mitochondria Different-Phenotype (%): 7%
  Population Mitotic Cells (%): 57%
  Population Normal (%): 95%
  Population Pyknosed Nuclei (%): 8%
  Population Tubulin-Different-Phenotype (%): 14%
  Total Cell Count: 157
[7]
  Population Apoptotic (%): 69%
  Population Fragmented Nuclei (%): 55%
  Population Healthy Nuclei (%): 36%
  Population Hoechst High Intensity Objects (%): 9%
  Population Membrane Permeable-Phenotype (%): 12%
  Population Mitochondria Different-Phenotype (%): 6%
  Population Mitotic Cells (%): 30%
  Population Normal (%): 90%
  Population Pyknosed Nuclei (%): 8%
  Population Tubulin-Different-Phenotype (%): 9%
  Total Cell Count: 304
[8]
  Population Apoptotic (%): 33%
  Population Fragmented Nuclei (%): 25%
  Population Healthy Nuclei (%): 70%
  Population Hoechst High Intensity Objects (%): 3%
  Population Membrane Permeable-Phenotype (%): 1%
  Population Mitochondria Different-Phenotype (%): 16%
  Population Mitotic Cells (%): 66%
  Population Normal (%): 96%
  Population Pyknosed Nuclei (%): 4%
  Population Tubulin-Different-Phenotype (%): 13%
  Total Cell Count: 83
[9]
  Population Apoptotic (%): 66%
  Population Fragmented Nuclei (%): 22%
  Population Healthy Nuclei (%): 58%
  Population Hoechst High Intensity Objects (%): 18%
  Population Membrane Permeable-Phenotype (%): 21%
  Population Mitochondria Different-Phenotype (%): 3%
  Population Mitotic Cells (%): 33%
  Population Normal (%): 81%
  Population Pyknosed Nuclei (%): 18%
  Population Tubulin-Different-Phenotype (%): 35%
  Total Cell Count: 118
[10]
  Population Apoptotic (%): 0%
  Population Fragmented Nuclei (%): 27%
  Population Healthy Nuclei (%): 72%
  Population Hoechst High Intensity Objects (%): 42%
  Population Membrane Permeable-Phenotype (%): 17%
  Population Mitochondria Different-Phenotype (%): 2%
  Population Mitotic Cells (%): 0%
  Population Normal (%): 57%
  Population Pyknosed Nuclei (%): 0%
  Population Tubulin-Different-Phenotype (%): 37%
  Total Cell Count: 165
[11]
  Population Apoptotic (%): 86%
  Population Fragmented Nuclei (%): 33%
  Population Healthy Nuclei (%): 46%
  Population Hoechst High Intensity Objects (%): 12%
  Population Membrane Permeable-Phenotype (%): 23%
  Population Mitochondria Different-Phenotype (%): 0%
  Population Mitotic Cells (%): 13%
  Population Normal (%): 87%
  Population Pyknosed Nuclei (%): 19%
  Population Tubulin-Different-Phenotype (%): 2%
  Total Cell Count: 351
[12]
  Population Apoptotic (%): 100%
  Population Fragmented Nuclei (%): 39%
  Population Healthy Nuclei (%): 59%
  Population Hoechst High Intensity Objects (%): 14%
  Population Mitochondria Different-Phenotype (%): 1%
  Population Mitotic Cells (%): 0%
  Population Normal (%): 85%
  Population Pyknosed Nuclei (%): 1%
  Population Tubulin-Different-Phenotype (%): 49%
  Total Cell Count: 128
